According to ChEMBL document CHEMBL4382238, “Synthesis of isatin based N1-alkylated 3-β-C-glycoconjugated-oxopropylidene oxindoles as potent antiplasmodial agents” (Eur J Med Chem, 2019):

Columns and labels:
Plasmodium falciparum [1] = experiment: Antiplasmodial activity against chloroquine-sensitive Plasmodium falciparum 3D7 asynchronous cultures infected in human erythrocytes after 72 hrs by SYBR green1 staining based fluorescence assay; assay type: functional, organism-based; details: 3D7, 72 h
Outline: (§1)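 Parasites kept in human erythrocytes at 5% hematocrit in RPMI-1640 (HEPES) with 0.5% AlbuMaxII, 0.2% glucose, bicarbonate, 15 µM hypoxanthine, 37 °C CO2. Two-fold serial dilutions spanning […]; asynchronous culture at 0.8-1% parasitaemia, 1% haematocrit; 72 h, 37 °C. Lytic buffer with SYBR Green (1x final), 2 h dark, RT; Ex 485/Em 535 nm. IC50 from DNA signal versus drug-free controls; at least duplicate determinations.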

[2] = Cytotoxicity against African green monkey Vero cells measured after 72 hrs by resazurin assay; assay type: cell-based; details: chlorocebus sabaeus
Outline: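 VERO monkey kidney cells grown in MEM with 15% FBS under 5% CO2 at 37 °C. Cells exposed to serial drug dilutions for three days. 10% resazurin then added as viability marker. Fluorescence read at excitation 530 ± 25 nm and emission 590 ± 25 nm to calculate median cytotoxic concentration (CC50). Values are the average of at least duplicate determinations.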

Plasmodium falciparum [3] = experiment: Antiplasmodial activity against chloroquine-resistant Plasmodium falciparum K1 asynchronous cultures infected in human erythrocytes after 72 hrs by SYBR green1 staining based fluorescence assay; assay type: functional, organism-based; details: K1, 72 h; outline: as §1
[4] = Selectivity index, ratio of CC50 for African green monkey Vero cells to IC50 for chloroquine-resistant Plasmodium falciparum K1 asynchronous cultures infected in human erythrocytes; assay type: toxicity, cell-based; details: read-out: Ratio CC50/IC50
[5] = Selectivity index, ratio of CC50 for African green monkey Vero cells to IC50 for chloroquine-sensitive Plasmodium falciparum 3D7 asynchronous cultures infected in human erythrocytes; assay type: toxicity, cell-based; details: read-out: Ratio CC50/IC50

## CC(=O)OC[C@H]1O[C@@H](CC(=O)/C=C2\C(=O)N(CCc3ccccc3)c3ccccc32)[C@H](OC(C)=O)[C@@H](OC(C)=O)[C@@H]1OC(C)=O
Plasmodium falciparum [1]
  IC50: 0.95 µM
[2]
  CC50 at 72 h: 64.7 µM
Plasmodium falciparum [3]
  IC50: 0.75 µM
[4]
  selectivity ratio: 86.2
[5]
  selectivity ratio: 68.1

## CC(=O)OC[C@H]1O[C@@H](CC(=O)/C=C2\C(=O)N(Cc3ccc(F)cc3)c3ccc(Cl)cc32)[C@H](OC(C)=O)[C@@H](OC(C)=O)[C@@H]1OC(C)=O
Plasmodium falciparum [1]
  IC50: 0.32 µM
[2]
  CC50 at 72 h: 107 µM
Plasmodium falciparum [3]
  IC50: 0.25 µM
[4]
  selectivity ratio: 429
[5]
  selectivity ratio: 335

## CC(=O)OC[C@H]1O[C@@H](CC(=O)/C=C2\C(=O)N(Cc3ccccc3)c3ccc(Cl)cc32)[C@H](OC(C)=O)[C@@H](OC(C)=O)[C@@H]1OC(C)=O
Plasmodium falciparum [1]
  IC50: 0.26 µM
[2]
  CC50 at 72 h: 91.2 µM
Plasmodium falciparum [3]
  IC50: 0.31 µM
[4]
  selectivity ratio: 294
[5]
  selectivity ratio: 351

## CC(=O)OC[C@H]1O[C@@H](CC(=O)CC2(O)C(=O)Nc3ccc(Cl)cc32)[C@H](OC(C)=O)[C@@H](OC(C)=O)[C@@H]1OC(C)=O (stereo partly drawn)
Plasmodium falciparum [1]
  IC50: > 5 µM
Plasmodium falciparum [3]
  IC50: > 5 µM

## CC(=O)OC[C@H]1O[C@@H](CC(=O)/C=C2\C(=O)N(Cc3ccccc3)c3ccccc32)[C@H](OC(C)=O)[C@@H](OC(C)=O)[C@@H]1OC(C)=O
Plasmodium falciparum [1]
  IC50: 0.77 µM
[2]
  CC50 at 72 h: 71.2 µM
Plasmodium falciparum [3]
  IC50: 0.29 µM
[4]
  selectivity ratio: 245
[5]
  selectivity ratio: 92.4

## CC(=O)OC[C@H]1O[C@@H](CC(=O)CC2(O)C(=O)N(CCc3ccccc3)c3ccc(Cl)cc32)[C@H](OC(C)=O)[C@@H](OC(C)=O)[C@@H]1OC(C)=O (stereo partly drawn)
Plasmodium falciparum [1]
  IC50: > 5 µM
Plasmodium falciparum [3]
  IC50: > 5 µM

## CCCCN1C(=O)/C(=C\C(=O)C[C@@H]2O[C@H](COC(C)=O)[C@@H](OC(C)=O)[C@H](OC(C)=O)[C@H]2OC(C)=O)c2ccccc21
Plasmodium falciparum [1]
  IC50: 2.61 µM
[2]
  CC50 at 72 h: 126 µM
Plasmodium falciparum [3]
  IC50: 1.84 µM
[4]
  selectivity ratio: 68.2
[5]
  selectivity ratio: 48.1

## CCCN1C(=O)C(O)(CC(=O)C[C@@H]2O[C@H](COC(C)=O)[C@@H](OC(C)=O)[C@H](OC(C)=O)[C@H]2OC(C)=O)c2cc(Cl)ccc21 (stereo partly drawn)
Plasmodium falciparum [1]
  IC50: > 5 µM
Plasmodium falciparum [3]
  IC50: > 5 µM

## CC(=O)OC[C@H]1O[C@@H](CC(=O)CC2(O)C(=O)N(Cc3ccc(F)cc3)c3ccccc32)[C@H](OC(C)=O)[C@@H](OC(C)=O)[C@@H]1OC(C)=O (stereo partly drawn)
Plasmodium falciparum [1]
  IC50: > 5 µM
Plasmodium falciparum [3]
  IC50: > 5 µM

## CC(=O)OC[C@H]1O[C@@H](CC(=O)CC2(O)C(=O)N(Cc3cccc(C)c3)c3ccc(Cl)cc32)[C@H](OC(C)=O)[C@@H](OC(C)=O)[C@@H]1OC(C)=O (stereo partly drawn)
Plasmodium falciparum [1]
  IC50: > 5 µM
Plasmodium falciparum [3]
  IC50: > 5 µM

## CC(=O)OC[C@H]1O[C@@H](CC(=O)CC2(O)C(=O)N(Cc3ccc(F)cc3)c3ccc(Cl)cc32)[C@H](OC(C)=O)[C@@H](OC(C)=O)[C@@H]1OC(C)=O (stereo partly drawn)
Plasmodium falciparum [1]
  IC50: 3.54 µM
Plasmodium falciparum [3]
  IC50: 2.26 µM

## CC(=O)OC[C@H]1O[C@@H](CC(=O)/C=C2\C(=O)N(Cc3ccc(Br)cc3)c3ccccc32)[C@H](OC(C)=O)[C@@H](OC(C)=O)[C@@H]1OC(C)=O
Plasmodium falciparum [1]
  IC50: 0.23 µM
[2]
  CC50 at 72 h: 76.5 µM
Plasmodium falciparum [3]
  IC50: 0.8 µM
[4]
  selectivity ratio: 95.7
[5]
  selectivity ratio: 333

## CC(=O)OC[C@H]1O[C@@H](CC(=O)/C=C2\C(=O)N(Cc3ccc(Br)cc3)c3ccc(Cl)cc32)[C@H](OC(C)=O)[C@@H](OC(C)=O)[C@@H]1OC(C)=O
Plasmodium falciparum [1]
  IC50: 0.24 µM
[2]
  CC50 at 72 h: 93.3 µM
Plasmodium falciparum [3]
  IC50: 0.15 µM
[4]
  selectivity ratio: 622
[5]
  selectivity ratio: 389

## CC(=O)OC[C@H]1O[C@@H](CC(=O)/C=C2\C(=O)N(Cc3cccc(C)c3)c3ccc(Cl)cc32)[C@H](OC(C)=O)[C@@H](OC(C)=O)[C@@H]1OC(C)=O
Plasmodium falciparum [1]
  IC50: 0.17 µM
[2]
  CC50 at 72 h: 91 µM
Plasmodium falciparum [3]
  IC50: 1.04 µM
[4]
  selectivity ratio: 87.5
[5]
  selectivity ratio: 535

## CCCN1C(=O)/C(=C\C(=O)C[C@@H]2O[C@H](COC(C)=O)[C@@H](OC(C)=O)[C@H](OC(C)=O)[C@H]2OC(C)=O)c2cc(Cl)ccc21
Plasmodium falciparum [1]
  IC50: 1.18 µM
[2]
  CC50 at 72 h: 95.5 µM
Plasmodium falciparum [3]
  IC50: 0.4 µM
[4]
  selectivity ratio: 239
[5]
  selectivity ratio: 81

## CCCCN1C(=O)C(O)(CC(=O)C[C@@H]2O[C@H](COC(C)=O)[C@@H](OC(C)=O)[C@H](OC(C)=O)[C@H]2OC(C)=O)c2cc(Cl)ccc21 (stereo partly drawn)
Plasmodium falciparum [1]
  IC50: > 5 µM
Plasmodium falciparum [3]
  IC50: > 5 µM

## CC(=O)OC[C@H]1O[C@@H](CC(=O)/C=C2\C(=O)Nc3ccc(Cl)cc32)[C@H](OC(C)=O)[C@@H](OC(C)=O)[C@@H]1OC(C)=O
Plasmodium falciparum [1]
  IC50: 2.68 µM
[2]
  CC50 at 72 h: 122 µM
Plasmodium falciparum [3]
  IC50: 2.52 µM
[4]
  selectivity ratio: 48.4
[5]
  selectivity ratio: 45.5

## CCCCN1C(=O)C(O)(CC(=O)C[C@@H]2O[C@H](COC(C)=O)[C@@H](OC(C)=O)[C@H](OC(C)=O)[C@H]2OC(C)=O)c2ccccc21 (stereo partly drawn)
Plasmodium falciparum [1]
  IC50: > 5 µM
Plasmodium falciparum [3]
  IC50: > 5 µM

## CC(=O)OC[C@H]1O[C@@H](CC(=O)/C=C2\C(=O)N(CCc3ccccc3)c3ccc(Cl)cc32)[C@H](OC(C)=O)[C@@H](OC(C)=O)[C@@H]1OC(C)=O
Plasmodium falciparum [1]
  IC50: 0.11 µM
[2]
  CC50 at 72 h: 93 µM
Plasmodium falciparum [3]
  IC50: 0.94 µM
[4]
  selectivity ratio: 98.9
[5]
  selectivity ratio: 845

## CC(=O)OC[C@H]1O[C@@H](CC(=O)CC2(O)C(=O)N(Cc3ccc(Br)cc3)c3ccc(Cl)cc32)[C@H](OC(C)=O)[C@@H](OC(C)=O)[C@@H]1OC(C)=O (stereo partly drawn)
Plasmodium falciparum [1]
  IC50: > 5 µM
Plasmodium falciparum [3]
  IC50: 4.81 µM

## CC(=O)OC[C@H]1O[C@@H](CC(=O)CC2(O)C(=O)N(Cc3ccc(Br)cc3)c3ccccc32)[C@H](OC(C)=O)[C@@H](OC(C)=O)[C@@H]1OC(C)=O (stereo partly drawn)
Plasmodium falciparum [1]
  IC50: > 5 µM
Plasmodium falciparum [3]
  IC50: > 5 µM

## CC(=O)OC[C@H]1O[C@@H](CC(=O)CC2(O)C(=O)N(Cc3cccc(C)c3)c3ccccc32)[C@H](OC(C)=O)[C@@H](OC(C)=O)[C@@H]1OC(C)=O (stereo partly drawn)
Plasmodium falciparum [1]
  IC50: > 5 µM
Plasmodium falciparum [3]
  IC50: > 5 µM

## CC(=O)OC[C@H]1O[C@@H](CC(=O)CC2(O)C(=O)Nc3ccccc32)[C@H](OC(C)=O)[C@@H](OC(C)=O)[C@@H]1OC(C)=O (stereo partly drawn)
Plasmodium falciparum [1]
  IC50: > 5 µM
Plasmodium falciparum [3]
  IC50: > 5 µM

## CCCN1C(=O)C(O)(CC(=O)C[C@@H]2O[C@H](COC(C)=O)[C@@H](OC(C)=O)[C@H](OC(C)=O)[C@H]2OC(C)=O)c2ccccc21 (stereo partly drawn)
Plasmodium falciparum [1]
  IC50: > 5 µM
Plasmodium falciparum [3]
  IC50: > 5 µM

## CC(=O)OC[C@H]1O[C@@H](CC(=O)CC2(O)C(=O)N(CCc3ccccc3)c3ccccc32)[C@H](OC(C)=O)[C@@H](OC(C)=O)[C@@H]1OC(C)=O (stereo partly drawn)
Plasmodium falciparum [1]
  IC50: > 5 µM
Plasmodium falciparum [3]
  IC50: > 5 µM

## CC(=O)OC[C@H]1O[C@@H](CC(=O)/C=C2\C(=O)N(Cc3ccc(F)cc3)c3ccccc32)[C@H](OC(C)=O)[C@@H](OC(C)=O)[C@@H]1OC(C)=O
Plasmodium falciparum [1]
  IC50: 0.47 µM
[2]
  CC50 at 72 h: 119 µM
Plasmodium falciparum [3]
  IC50: 1.19 µM
[4]
  selectivity ratio: 100
[5]
  selectivity ratio: 253

## CC(=O)OC[C@H]1O[C@@H](CC(=O)/C=C2\C(=O)Nc3ccccc32)[C@H](OC(C)=O)[C@@H](OC(C)=O)[C@@H]1OC(C)=O
Plasmodium falciparum [1]
  IC50: 4.27 µM
[2]
  CC50 at 72 h: 127 µM
Plasmodium falciparum [3]
  IC50: > 5 µM
[4]
  selectivity ratio: < 25.4
[5]
  selectivity ratio: 29.8

## CC(=O)OC[C@H]1O[C@@H](CC(=O)CC2(O)C(=O)N(Cc3ccccc3)c3ccccc32)[C@H](OC(C)=O)[C@@H](OC(C)=O)[C@@H]1OC(C)=O (stereo partly drawn)
Plasmodium falciparum [1]
  IC50: > 5 µM
Plasmodium falciparum [3]
  IC50: > 5 µM

## CCCCN1C(=O)/C(=C\C(=O)C[C@@H]2O[C@H](COC(C)=O)[C@@H](OC(C)=O)[C@H](OC(C)=O)[C@H]2OC(C)=O)c2cc(Cl)ccc21
Plasmodium falciparum [1]
  IC50: 0.18 µM
[2]
  CC50 at 72 h: 88.9 µM
Plasmodium falciparum [3]
  IC50: 0.22 µM
[4]
  selectivity ratio: 404
[5]
  selectivity ratio: 494

## CC(=O)OC[C@H]1O[C@@H](CC(=O)CC2(O)C(=O)N(Cc3ccccc3)c3ccc(Cl)cc32)[C@H](OC(C)=O)[C@@H](OC(C)=O)[C@@H]1OC(C)=O (stereo partly drawn)
Plasmodium falciparum [1]
  IC50: > 5 µM
Plasmodium falciparum [3]
  IC50: > 5 µM

## CC(=O)OC[C@H]1O[C@@H](CC(=O)/C=C2\C(=O)N(Cc3cccc(C)c3)c3ccccc32)[C@H](OC(C)=O)[C@@H](OC(C)=O)[C@@H]1OC(C)=O
Plasmodium falciparum [1]
  IC50: 0.53 µM
[2]
  CC50 at 72 h: 72.5 µM
Plasmodium falciparum [3]
  IC50: 0.3 µM
[4]
  selectivity ratio: 242
[5]
  selectivity ratio: 137

## CCN(CC)CCCC(C)Nc1ccnc2cc(Cl)ccc12 (stereo not drawn) [CHLOROQUINE]
[2]
  CC50 at 72 h: > 500 µM
